TbHK1 inh = T. brucei hexokinase 1 inhibition; hit rate 0.11% among 220,000; inhibition, % at 10 µM; AID 1430; recombinant TbHK1, G6PDH-coupled NADH A340;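 active means inhibition of 50% or more in the single-dose primary screen; inactive means inhibition below 50%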
HSP90 inh = inhibitors of HSP90 luciferase refolding in rabbit reticulocyte lysate. hit rate 0.91% among 290,000. inhibition, % at 5.6 µM. AID 1789. luciferase refolding luminescence, 3 h;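 active means inhibition above the screen-wide mean plus 3 SD, computed separately per campaign, cut at about 16% in these data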;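 further: 0% = DMSO wells and 100% = 60 µM geldanamycin wells; inhibitors lower the luminescence because luciferase stays unfolded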
Hsp70 act = Hsp70 transcriptional activation, primary screen; HeLa Hsp70 promoter luciferase reporter, luminescence; scaled: vehicle 0, proteasome-inhibitor control 100%; hit rate 0.04% among 200,000; AID 1203; activation, % at 10 µM;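 active means activation above the mean across all tested compounds plus 3 SD, cutoff set per campaign, cut at about 5.5% in these data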;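 further: 100% = MG132 at 30 µM as the positive control and 0% = DMSO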
HKDC1 inhibitor = HKDC1 (human) hexokinase inhibition; Q2TB90; recombinant HKDC1, G6PDH/diaphorase resazurin coupled fluorescence; inhibition, % at 20 µM; hit rate 0.16% among 340,000;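 active means inhibition above about 35% when tested at 20 µM, limit read from the data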;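 further: plate controls were DMSO wells with enzyme for no effect and DMSO wells lacking enzyme for full effect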
Target sequence (Q2TB90 whole entry, looked up): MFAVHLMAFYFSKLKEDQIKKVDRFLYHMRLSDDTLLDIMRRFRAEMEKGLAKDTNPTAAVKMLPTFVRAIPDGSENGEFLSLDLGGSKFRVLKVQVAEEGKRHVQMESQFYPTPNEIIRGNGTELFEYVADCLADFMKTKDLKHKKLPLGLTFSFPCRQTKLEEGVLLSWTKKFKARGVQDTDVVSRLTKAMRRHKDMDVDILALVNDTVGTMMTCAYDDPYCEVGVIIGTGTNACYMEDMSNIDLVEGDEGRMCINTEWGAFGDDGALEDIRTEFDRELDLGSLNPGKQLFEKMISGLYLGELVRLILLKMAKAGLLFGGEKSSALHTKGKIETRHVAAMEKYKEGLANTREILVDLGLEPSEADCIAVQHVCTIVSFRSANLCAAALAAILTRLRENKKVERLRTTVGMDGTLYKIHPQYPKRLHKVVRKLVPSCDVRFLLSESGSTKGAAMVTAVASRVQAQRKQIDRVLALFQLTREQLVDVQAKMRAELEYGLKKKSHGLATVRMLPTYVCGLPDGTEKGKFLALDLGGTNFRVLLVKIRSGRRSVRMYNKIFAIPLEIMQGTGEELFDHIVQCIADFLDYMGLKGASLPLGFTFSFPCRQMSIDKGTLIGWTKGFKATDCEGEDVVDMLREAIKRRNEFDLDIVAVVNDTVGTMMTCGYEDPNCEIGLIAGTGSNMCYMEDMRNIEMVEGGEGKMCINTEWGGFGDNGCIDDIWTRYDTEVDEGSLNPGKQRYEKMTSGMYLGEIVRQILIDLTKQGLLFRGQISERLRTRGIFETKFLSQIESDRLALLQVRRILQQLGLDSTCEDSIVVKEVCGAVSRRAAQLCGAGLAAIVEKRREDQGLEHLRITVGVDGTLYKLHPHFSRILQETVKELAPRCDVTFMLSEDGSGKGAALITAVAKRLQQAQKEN
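System: Recombinant HKDC1 hexokinase | Amount: HKDC1 at 5 µg/mL | Reagent: Glucose with 1 mM ATP | Doses: Single 20 µM dose | Incubation: Reaction time 90 min, room temperature, protected from light | Signal: Coupled resazurin fluorescence, excitation 525 nm, emission 613 nm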
HSF1 activator = increases HSF-1 driven luciferase reporter signal | hit rate 1.7% among 300,000 | activation, % at 9 µM | AID 504408 | NIH3T3-HGL HSF-1 luciferase reporter, MG132, 8 h; 100% = twice DMSO control signal;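 active means mean replicate activation of at least 50% with a set share of replicates each reaching 50%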;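 further: 0% = median of the neutral control wells and 100% = twice that signal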
HSF1 inhib = HSF1 inhibition; hit rate 0.77% among 300,000; activity change, negative = inhibition, % at 7.5 µM (by protocol); NIH3T3-HGL HSE-luciferase, MG132-induced, luminescence 8 h; active compounds read low;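 active means more than half of replicate wells show activity change below -50%, luminescence cut by over half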;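 further: luciferase reports HSF-1 transcriptional activity via heat shock element; 0% = median of DMSO wells and -100% = zero luminescence signal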
* = called active by the depositor; ? = inconclusive; . = no result given; ! = a repeat was not active. A selection: hits, their analogues and other compounds. The true share with any hit is near 3.1%.

SMILES | TbHK1 inh | HSP90 inh | Hsp70 act | HKDC1 inhibitor | HSF1 activator | HSF1 inhib
CCOC(=O)N1CCN(c2ncnc3c2cnn3-c2ccc(OC)cc2)CC1 | -7 | -5 | 0 | 4 | 21 | -1
COc1ccc(C2Nc3ccccc3C(=O)N2Cc2ccco2)cc1CN1C(=O)c2ccccc2C1=O (centres undefined) | -9 | -2 | 0 | 17 | 63*! | 6
S=C(N/N=C/c1ccc(Cl)c(Cl)c1)Nc1ccccc1Cl | 1 | 4 | 0 | -5 | 16 | 5
COc1ccccc1CNC(=O)N1CCN(c2ccccc2)CC1 | . | 3 | . | -6 | -5 | -4
CCc1nnc(NC(=O)C2Cc3ccccc3CN2S(=O)(=O)c2cccs2)s1 (centres undefined) | -2 | -4 | 0 | 1 | 84* | 43
CCCCC[C@H](O)/C=C/[C@H]1C=CC(=O)[C@@H]1C/C=C\CCCC(=O)O | 41 | 0 | 0 | . | . | .
CCOC(=O)C1=C(c2ccccc2)NC(SC)=C(C#N)C1c1ccco1 (centres undefined) | -20 | 3 | 0 | -3 | 51* | 30
COc1ccccc1C(=O)C1CCCN(C(=O)c2ccccc2C(C)=O)C1 (centres undefined) | . | 0 | . | -5 | 23 | 10
O=S(=O)(c1ccc(Cl)cc1)N1CCC(c2nc3ccccc3[nH]2)CC1 | . | 0 | . | -5 | 73* | 33
O=C(Nc1ccc(C#Cc2ccccc2)cc1)C1CC1 | -1 | -3 | 0 | -9 | 82* | 34
O=C1CCCCc2sc(Br)c([N+](=O)[O-])c2N1 | -21 | 1 | . | 0 | 132* | 77
Cc1cccc(-n2ncc3c(N(CCO)CCO)ncnc32)c1 | 1 | -4 | 0 | -2 | 20 | 7
COc1ccccc1OCc1ccc(C(=O)N(C)C)o1 | 4 | 1 | 0 | 0 | -4 | 3
CC(C)Oc1ccc(N2C(=O)c3ccccc3C2=O)cc1 | 3 | 3 | 0 | -5 | 58* | 8
CCc1cc(C(=O)N2CCCC(CO)(Cc3ccc(F)cc3)C2)n(C)n1 (centres undefined) | . | 0 | . | 2 | 8 | 3
CC(C)c1ccc(NC(=O)CNC(=O)Cn2cnc3ccccc3c2=O)cc1 | 8 | 1 | 0 | -4 | -86 | -83*
Cc1ccc(NC(=O)CSc2nnnn2-c2cccnc2)c(C)c1 | . | -2 | . | -7 | -4 | -1
O=C(Nc1nnc(CCc2ccccc2)s1)c1ccccc1 | . | 6 | . | 4 | 51* | 17
c1ccc(-c2nc3ccccc3[nH]2)cc1 | . | -4 | . | 3 | -66 | -61*
COc1cc(NC(=O)c2c(OC)cccc2OC)ccc1NC(=O)c1cc2ccccc2o1 | . | -5 | . | -2 | 52* | 35
COc1ccc(OCc2cc(C(=O)NC3CCOC(C)(C)C3)no2)c2ccccc12 (centres undefined) | . | 13 | . | . | 93* | 49
COc1ccc2nc(N=Nc3ccc(N(C)C)cc3)sc2c1 | -3 | 26* | 0 | 2 | . | .
CCN(C(=O)CN1CCCC(C)C1)c1c(N)n(Cc2ccccc2)c(=O)[nH]c1=O (centres undefined) | . | . | . | -4 | . | .
COc1ccccc1CNC(=O)N1CCN(c2ccccc2C)CC1 | . | 0 | . | -3 | -78 | -72*
Cc1cc(C)n(Cc2ccc(C(=O)O)cc2)n1 | -19 | 1 | 0 | 3 | . | .
SMILES | TbHK1 inh | HSP90 inh | Hsp70 act | HKDC1 inhibitor | HSF1 activator | HSF1 inhib
CCOC(=O)c1sc(NC(=O)c2ccccc2)cc1C | -18 | -6 | 0 | -1 | 55* | 25
CCCCn1c(N)c(N(CC(C)C)C(=O)CN2C(=O)NC3(CCC(C(C)(C)CC)CC3)C2=O)c(=O)[nH]c1=O (centres undefined) | . | . | . | -1 | . | .
O=C(Nc1ccc2nc3n(c(=O)c2c1)CCCC3)c1ccccc1F | . | -2 | . | -5 | 10 | 1
Cc1nn(-c2ccccc2)c(Cl)c1/C=N/NC(=O)c1cccc(S(=O)(=O)N2CCCC2)c1 | -8 | -3 | 0 | 0 | 4 | -9
O=[N+]([O-])c1ccc(O)c(/C=N/Nc2nc3ccccc3[nH]2)c1 | -10 | -3 | 0 | -34 | ? | 79
Nc1ccc(S(=O)(=O)N2CCC(Cc3ccccc3)CC2)cc1 | . | 8 | . | 4 | -64 | -55*
Cn1c(/C=C/c2ccc(Cl)cc2)nc2ccccc2c1=O | . | -4 | . | -3 | 46 | 33
O=C(COc1ccccc1C(=O)O)Nc1ccc(SC(F)F)cc1 | 0 | 4 | 0 | -5 | -88 | -86*
O=C(NCCC1=CCCCC1)c1ccc(-n2cncn2)c([N+](=O)[O-])c1 | . | . | . | 5 | -4 | 6
Oc1ccc(-c2nc3cnccn3c2Nc2ccc3c(c2)OCCO3)cc1 | -33 | 1 | 1 | 5 | 64* | 53
N#Cc1cc(Cl)c(NCC2CCCO2)cc1C#N (centres undefined) | . | 4 | . | 6 | 89* | 49
O=C(Nc1ccc2c(c1)C(=O)NC2=O)c1ccc(Cl)s1 | -26 | 7 | 0 | -4 | 29 | 15
O=C1C2CC=C(Cl)CC2C(=O)N1CNc1ccccn1 (centres undefined) | -5 | 2 | 0 | -1 | -8 | -8
O=C(COc1ccc(F)c(Cl)c1)c1ccc[nH]1 | 4 | 5 | 0 | 2 | 93* | 63
CC(=O)c1cccc(NC(=O)C2CC(=O)N(CCc3ccccc3)C2)c1 (centres undefined) | -3 | -6 | 0 | -9 | -68 | -59*
CCOC(=O)C1=C(COC(=O)c2ccc(OC)c(OC)c2OC)NC(=O)NC1C (centres undefined) | . | . | . | -2 | 2 | -2
Cc1cc(C)nc(NC(=O)c2c(F)c(F)c(F)c(C(=O)Nc3cc(C)cc(C)n3)c2F)c1 | . | . | . | 5 | 62* | 19
CC(C)(C)C(=O)OCc1nc(-c2ccc3c(c2)OCCO3)cs1 | . | 9 | . | -1 | -62 | -52*
CCCC(=O)Nc1ccc(Cl)c(NC(=O)c2cccnc2)c1 | -2 | 2 | 1 | -7 | -89 | -87*
OCc1ccccc1SSc1ccccc1CO | . | . | . | -1 | 6 | -1
C/C(=N\n1nnnc1Nc1ccccc1)c1ccc(N)cc1 | -13 | 2 | 0 | . | 117* | 72
COc1n[nH]c(C(=O)NCc2ccccc2)c1[N+](=O)[O-] | -21 | -1 | 0 | 0 | . | .
COc1cc(OC)cc(C(=O)N[C@H](C(=O)OCC(=O)N2CCN(S(=O)(=O)c3ccc(C)cc3)CC2)C(C)C)c1 | . | . | . | -2 | . | .
COc1ccc(-c2csc(NC(=O)CSc3nc(SC)ns3)n2)cc1 | 11 | -7 | 0 | 1 | 71* | 24
S=c1[nH]nc(-c2cc(-c3ccccc3)n[nH]2)n1/N=C/C(Br)=C/c1ccccc1 | -5 | 0 | . | 17 | 104* | 99
CC(C)C[C@@H](CNCC(=O)[C@H](Cc1ccccc1)NC(=O)c1[nH]cnc1C(=O)N[C@H](CN)CC(C)C)NC(=O)c1nc[nH]c1C(=O)N[C@@H](CC(=O)O)C(=O)O | . | . | . | 19 | . | .
Cc1ccc(C)c(-n2ccnc2SCC(=O)c2c(N)n(C3CC3)c(=O)[nH]c2=O)c1 | . | . | . | -4 | . | .
